eIF4E 4G PPI – eIF4E/eIF4G interaction inhibition in translation initiation. P63073+Q04637. TR-FRET eIF4E-eIF4GI(517-606) binding, 2 h. inhibition, % at 21.7 µM. 220,000 tested, 0.37% active;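 active = inhibition above about 30%, limit read from the data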;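 also: 0% = full FRET control wells and 100% = background wells lacking eIF4GI fragment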
14-3-3 Bad PPI – disrupts binding of bovine 14-3-3 zeta to phospho-Bad peptide; P63103; TR-FRET 14-3-3zeta/Dy647-pBad peptide displacement, 1 h; inhibition, % at 21.7 µM; 220,000 tested, 0.71% active; AID 781;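 active = inhibition above about 70%, limit read from the data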;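 also: 0% = full 14-3-3 plus peptide FRET controls and 100% = background without 14-3-3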
Target sequence (P63103 whole entry, looked up): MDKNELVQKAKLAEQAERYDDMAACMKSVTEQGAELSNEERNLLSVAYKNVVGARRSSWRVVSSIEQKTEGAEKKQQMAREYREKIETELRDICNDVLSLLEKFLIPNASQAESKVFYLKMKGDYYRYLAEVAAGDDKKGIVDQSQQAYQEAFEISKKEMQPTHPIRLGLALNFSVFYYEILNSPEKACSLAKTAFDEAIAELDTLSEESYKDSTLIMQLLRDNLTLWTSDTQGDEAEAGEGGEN
EBV gp42 block – EBV gp42 inhibition. Fluorescence polarization binding assay, mP read-out. 220,000 tested, 0.42% active. AID 1085. inhibition, % (tested at 21.74 µM)
Target sequence (Q1HVG2 whole entry, looked up): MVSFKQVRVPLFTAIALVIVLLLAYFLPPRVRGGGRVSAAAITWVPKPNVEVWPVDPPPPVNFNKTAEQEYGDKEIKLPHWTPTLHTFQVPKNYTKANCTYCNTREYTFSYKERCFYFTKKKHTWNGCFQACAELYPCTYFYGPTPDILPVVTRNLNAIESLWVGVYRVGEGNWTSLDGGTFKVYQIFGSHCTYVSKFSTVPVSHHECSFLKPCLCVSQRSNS
RBBP9 inhibitor – human RBBP9 hydrolase inhibition; O75884; recombinant RBBP9, FP-Rh probe fluorescence polarization; inhibition, % at 7.94 µM; 220,000 tested, 0.2% active;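 active = inhibition above the campaign mean of all tested compounds plus 3 SD, cut at about 14% in these data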;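 also: plate controls were DMSO wells with RBBP9 for no effect and wells lacking RBBP9 protein for full effect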
Target sequence (O75884 whole entry, looked up): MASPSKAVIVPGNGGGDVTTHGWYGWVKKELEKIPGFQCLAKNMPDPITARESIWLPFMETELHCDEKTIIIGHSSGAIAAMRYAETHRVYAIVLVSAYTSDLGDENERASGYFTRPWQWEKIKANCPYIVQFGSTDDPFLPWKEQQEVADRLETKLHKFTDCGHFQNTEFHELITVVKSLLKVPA
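Assay system: recombinant human RBBP9; Reagent: Serine-hydrolase probe FP-Rh, 375 nM pre-mixing; Doses: 7.94 µM single dose, 0.794% DMSO; Incubation: 30 min then 45 min, 25 °C; Detection: fluorescence polarization (mP), excitation 525 nm, emission 598 nm; Evaluation: percent inhibition from mP, scaled between DMSO and no-protein wells.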
PKD1 inh – PKD1 (human) kinase inhibition; Q15139; PKD1 kinase fluorescence polarization assay; inhibition, % (concentration not given with the values); 200,000 tested, 0.056% active
Starred values were filed as active, the others as inactive; x = not tested or not shown; [ ] = dose if it differs, or a comment. Hits are enriched below; roughly 1.6% of the tested compounds scored in any of these assays. Rule as the data show it, unless noted: active = inhibition above about 50%; inactive = the rest.

SMILES	eIF4E 4G PPI	14-3-3 Bad PPI	EBV gp42 block	RBBP9 inhibitor	PKD1 inh
c1ccc(-c2cnnc(SCc3cn4cccnc4n3)n2)cc1	6.5	77.5*	-8.8	-3.8	-1.0
Cc1cc(C)n2nc(C(=O)NCc3ccccc3)cc2n1	30.1*	-10.0	-16.9	-8.9	-8.7
Fc1ccc(-c2onc3ccc(C4OCCO4)cc23)cc1	0.7	-11.4	27.1	3.7	-1.9
O=C(CN1CCN(c2cccc(C(F)(F)F)c2)CC1)Nc1cccc(C(F)(F)F)c1	-0.1	74.5*	-14.8	-0.5	-1.9
CCCc1nc(C(C)(C)O)c(C(=O)O)n1Cc1ccc(-c2ccccc2-c2nn[nH]n2)cc1	-0.6	-0.2	-7.2	-3.7	x
CC(C)CNC(=O)c1c(N)n(/N=C/c2ccccn2)c2nc3ccccc3nc12	5.8	23.6	1.1	-14.2	-3.5
CCNC(=O)c1cc(S(=O)(=O)N(C)C)c(Cl)cc1Cl	-1.5	87.8*	4.2	-0.5	-5.5
S=C1CCSc2ccc(Cl)cc2N1	3.5	5.4	-18.5	1.9	11.1
O=C(NNC1=Nc2cccc3cccc1c23)c1ccc(Br)cc1	2.9	-15.1	60.2*	-1.5	50.1*
CCN1CCN(CC(=O)Nc2nc3ccc(OC)cc3s2)CC1	-0.6	78.6*[fluorescence artefact?]	20.7	-0.8	-3.4
CC(NC(=S)Nc1ccc(Cl)cc1)C(c1ccccc1)N1CCOCC1 (stereo unspecified)	3.1	70.9*	-9.0	-4.3	7.1
CC1(C)CC(=O)C(C(=O)C2CCN(S(=O)(=O)c3ccccc3)CC2)C(=O)C1	0.6	71.1*	-9.7	-1.6	-6.5
COc1ccc(NC(=O)CSc2nc3ccccc3c3nc4ccccc4n23)cc1	23.0	79.4*	-14.0	-2.5	-6.8
Clc1cccc2sc(N3CCCCC3)nc12	-0.1	-12.6	-2.1	-10.5	-5.8
CC1CC=C2C(C#N)=C(N)C(C#N)(C#N)C(c3cccs3)C2C1 (stereo unspecified)	5.0	-13.2	51.7*	6.6	-9.8
Cc1cc(CNC(=O)C(C)n2nc(C)c([N+](=O)[O-])c2C)c2ccccc2n1 (stereo unspecified)	-0.4	-9.8	-5.2	-2.8	2.1
COCCn1nnnc1CN1CCOCC1	3.7	74.6*	-12.3	1.0	0.6
CC(C)CCn1c(S(=O)(=O)O)nc2ccccc21	-1.4	75.4*	-1.6	-10.0	2.4
N#Cc1c2nc3ccccc3nc2n2cc(NC(=O)c3ccc(F)cc3)ccc12	16.1	78.0*[fluorescence artefact?]	105.9*	-5.8	-1.5
Cc1ccc(OCC(=O)N/N=C/c2cccn2C)cc1	0.3	70.0*	-5.2	3.5	4.6
CC1CCCN(C(=O)CSc2nnc(-c3ccc(S(=O)(=O)N4CCOCC4)cc3)n2C)C1 (stereo unspecified)	-5.7	84.6*[fluorescence artefact?]	9.0	-2.3	1.1
Cc1ccc(C2C3CSCC=C3C(C#N)=C(N)C2(C#N)C#N)cc1 (stereo unspecified)	5.4	-0.6	-21.1	-3.3	-10.9
Nc1nc2ccc([N+](=O)[O-])cc2[nH]1	9.4	-0.9	2.8	-10.6	x
N/C(=N\OC(=O)/C=C/c1ccccc1Cl)c1ccncc1	4.3	-1.3	3.7	-4.2	1.5
COc1ccccc1CNC(=O)c1cn(C)c2ccc(S(=O)(=O)N3CCCC3)cc2c1=O	10.0	11.1	-8.7	5.8	-1.7
SMILES	eIF4E 4G PPI	14-3-3 Bad PPI	EBV gp42 block	RBBP9 inhibitor	PKD1 inh
O=C(CN1C(=O)COc2ccc(S(=O)(=O)N3CCOCC3)cc21)NCc1ccccn1	3.7	3.8	-19.2	-4.0	x
Clc1nc2ccccc2nc1-c1ccccc1	-0.4	-0.8	-14.5	2.0	x
S=c1[nH]nc(-c2ccc(Cl)cc2)n1/N=C/c1cccs1	95.5*	2.5	-17.0	-7.6	x
CCOC(=O)c1ccccc1NC(=O)Cn1cnc2c(nnn2-c2ccc(C)cc2)c1=O	50.3*	11.6	-5.6	-5.4	0.0
CCCCC(=O)NS(=O)(=O)c1ccc(NS(C)(=O)=O)cc1	5.7	14.9	-12.8	5.1	-3.9
COC(=O)c1nn(-c2ccccc2)c(Sc2ccc(Cl)cc2)c1/C=N/O	5.4	-2.8	-3.1	-12.9	-0.4
O=C(O)C1Nc2c(C(=O)N3CCOCC3)cccc2C2C=CCC12 (stereo unspecified)	16.5	16.2	-3.3	-1.2	5.0
CCn1c(CSc2ncn[nH]2)nc2cc(C(=O)O)ccc21	-3.5	4.5	38.5	4.8	x
O=C1C(=Cc2ccc(Br)o2)C(=O)c2ccccc21	38.1*[fluorescence artefact?]	88.8*[fluorescence artefact?]	65.5*	-4.4	-3.0
O=C(CSc1nc(-c2ccccc2)cs1)Nc1ccccc1[N+](=O)[O-]	-1.4	6.0	8.8	-6.8	-7.6
CC(C)Oc1ccc(NC(=O)CCC(=O)O)cc1	0.9	5.3	78.3*	-1.9	0.7
O=C(O)C1CN(C(=O)c2cccc(Br)c2)C1	-0.6	-3.1	-3.9	4.7	3.8
CN(C)S(=O)(=O)c1cccc(NC(=S)N(CCC#N)Cc2cccnc2)c1	-3.1	-3.5	9.5	-6.8	1.5
CC1Cc2ccccc2N1c1ncnc(N)c1[N+](=O)[O-] (stereo unspecified)	1.1	1.9	10.0	-5.9	67.6*
O=C(Nc1ccc(Cl)c(Cl)c1)Nc1nnc(-c2ccncc2)s1	38.3*	74.4*	82.9*	-3.1	-6.0
Cc1ccccc1N1CCN(Cc2c[nH]c3ccccc23)CC1	-6.1	70.5*	-7.9	-9.6	4.2
COc1ccc(OC)c(NC(=O)c2ccccc2SC)c1	0.9	0.0	-1.5	3.6	-1.8
O=S(=O)(O)c1nc2ccccc2n1Cc1ccccc1	-1.5	70.6*	-20.3	-0.7	9.2
O=C(c1cccc(F)c1)N1CCC(N2CCOCC2)CC1	4.0	74.2*	0.1	-2.0	-6.8
CNC(=O)/C=C1\NC(C)(C)Cc2ccccc21	-1.0	29.7	-19.3	-3.0	-5.5
Cc1c(C(=O)NN2CCCCC2)nn(-c2ccc(Cl)cc2Cl)c1-c1ccc(I)cc1	5.9	-0.8	-5.4	-3.3	x
O=C(CN1C(=O)S/C(=C\c2ccccc2)C1=O)NNC(=O)c1ccccc1O	2.8	7.8	1.9	0.4	-1.3
O=C(Nc1cccc2ccccc12)c1ccc(Br)o1	47.0*	-6.1	-17.7	-6.3	-3.1
COc1ccc(C(=O)OC(C)CN2CCN(C)CC2)cc1OC (stereo unspecified)	2.1	88.9*	-13.8	-3.0	-1.2
COC(=O)c1cc(C(=O)OCC(=O)Nc2ccccc2OC(F)F)cc([N+](=O)[O-])c1	1.3	0.3	-18.0	-8.8	4.2
CC(C)c1nnc(NC(=O)Cc2ccc(Br)cc2)s1	3.5	-1.3	-16.3	-11.3	-1.7
C=CCC1(CC=C)CCCN1Cc1nc(COc2ccccc2)no1	-4.9	4.1	-8.9	-7.3	x
COc1cc(/C=N/NC(=O)c2ccc(CN3c4cccc5cccc(c45)S3(=O)=O)cc2)cc(OC)c1O	1.8	91.8*	-2.5	-6.1	-8.8
O=S(=O)(N/N=C/c1cn(Cc2ccccc2)c2ccccc12)c1ccccc1	5.3	-2.1	-11.6	-4.2	-4.9
O=c1c2c([N+](=O)[O-])cc([N+](=O)[O-])cc2sn1-c1ccc(Br)cc1	33.2*[fluorescence artefact?]	51.2	-9.2	16.7*	-3.9

High-throughput results from PubChem.
